Laboratory results: ChEMBL document CHEMBL1155447 (J Med Chem, 2010)

Experiments:
[1] = molecular target: T1, Aromatase (Homo sapiens, UniProt P11511)
T1 sequence (P11511 whole entry): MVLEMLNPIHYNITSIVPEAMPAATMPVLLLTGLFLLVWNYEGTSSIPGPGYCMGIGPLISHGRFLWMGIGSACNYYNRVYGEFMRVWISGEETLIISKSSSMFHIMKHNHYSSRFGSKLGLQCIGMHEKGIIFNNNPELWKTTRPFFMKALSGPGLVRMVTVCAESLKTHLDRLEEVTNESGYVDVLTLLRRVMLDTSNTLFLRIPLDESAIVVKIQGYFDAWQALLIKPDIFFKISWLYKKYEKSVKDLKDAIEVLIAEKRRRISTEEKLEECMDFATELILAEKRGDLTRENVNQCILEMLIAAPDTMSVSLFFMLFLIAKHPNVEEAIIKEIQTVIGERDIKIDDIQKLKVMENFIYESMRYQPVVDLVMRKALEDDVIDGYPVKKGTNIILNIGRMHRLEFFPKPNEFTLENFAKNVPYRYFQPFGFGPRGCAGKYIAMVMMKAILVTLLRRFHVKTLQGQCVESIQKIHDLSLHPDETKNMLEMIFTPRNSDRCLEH

[2] = molecular target: T2, Steroid 17-alpha-hydroxylase/17,20 lyase (Homo sapiens, UniProt P05093); experiment: Inhibition of human CYP17 expressed in Escherichia coli at 2.5 uM
T2 sequence (P05093 whole entry): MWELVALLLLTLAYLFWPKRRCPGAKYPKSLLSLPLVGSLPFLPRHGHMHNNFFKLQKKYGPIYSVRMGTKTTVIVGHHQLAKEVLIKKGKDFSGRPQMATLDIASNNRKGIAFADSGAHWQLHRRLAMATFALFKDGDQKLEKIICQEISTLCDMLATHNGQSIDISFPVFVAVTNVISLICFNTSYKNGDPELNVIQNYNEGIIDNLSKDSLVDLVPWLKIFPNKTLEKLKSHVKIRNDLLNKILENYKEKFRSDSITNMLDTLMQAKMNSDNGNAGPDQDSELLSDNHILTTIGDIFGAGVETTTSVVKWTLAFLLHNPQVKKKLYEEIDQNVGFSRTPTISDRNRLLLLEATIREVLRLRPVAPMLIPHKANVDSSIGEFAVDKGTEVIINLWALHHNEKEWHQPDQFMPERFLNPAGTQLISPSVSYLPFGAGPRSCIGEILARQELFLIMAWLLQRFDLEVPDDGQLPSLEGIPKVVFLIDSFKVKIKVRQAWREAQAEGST

[3] = molecular target: T2, Steroid 17-alpha-hydroxylase/17,20 lyase; experiment: Inhibition of human CYP17 expressed in Escherichia coli
[4] = molecular target: T1, Aromatase; experiment: Inhibition of aromatase from human placental microsomes at 10 uM
In short: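 Human placental microsomes were incubated with 1β[3H]androstenedione (500 nM) as substrate. Aromatization was quantified by measuring the tritiated water formed, and results are reported as % inhibition at 10 μM test concentration. Fadrozole served as the positive control.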

| Compound | IC50 [1] | inhibition at 2.5 µM [2] | IC50 [3] | inhibition at 10 µM [4] |
| --- | --- | --- | --- | --- |
| O=c1c2ccccc2sc2c(Cn3ccnc3)cccc12 | 3.98 nM | 28% | – | – |
| O=c1c2ccccc2oc2c(Cn3ccnc3)cc([N+](=O)[O-])cc12 | 53 nM | – | – | – |
| O=c1c2cccnc2oc2c(Cn3ccnc3)ccc([N+](=O)[O-])c12 | 101 nM | – | – | – |
| O=c1c2ccccc2oc2c(Cn3ccnc3)cccc12 | 17 nM | 17% | – | – |
| O=[N+]([O-])c1ccc(Cn2ccnc2)c(Sc2ccccc2)c1 | 5.59 nM | 17% | – | – |
| CC(=O)N1CCN(c2ccc(OCC3COC(Cn4ccnc4)(c4ccc(Cl)cc4Cl)O3)cc2)CC1 (stereo not given) [KETOCONAZOLE] | – | – | – | 17.7% |

Further compounds by falling IC50 [1], results first:

| IC50 [1] | inhibition at 2.5 µM [2] | IC50 [3] | Compound | inhibition at 10 µM [4] |
| --- | --- | --- | --- | --- |
| 7900 nM | 11% | – | O=c1c2ccccc2oc2ccc(Cn3ccnc3)cc12 | – |
| 1900 nM | 9% | – | O=c1c2ccccc2oc2c(Cn3ccnc3)c([N+](=O)[O-])ccc12 | – |
| 389 nM | 8% | – | c1ccc(Oc2ccccc2Cn2ccnc2)cc1 | – |
| 150 nM | – | 880 nM | O=c1c2ccccc2oc2cccc(Cn3ccnc3)c12 | – |
| 16.5 nM | 5% | – | O=c1c2ccccc2sc2c(Cn3ccnc3)ccc([N+](=O)[O-])c12 | – |
| 11.4 nM | – | – | O=[N+]([O-])c1ccc(Cn2ccnc2)c(Oc2ccccc2)c1 | – |
